Active and inactive are the calls of the source. The rule behind the calls is not given here.
Experiments:
Mus musculus [1] = assay: Toxicity in athymic nude mouse xenografted with human NCI-H1435 cells expressing CES2 gene assessed as occurrence of fatty liver administered with six iv injection of 4 mg/kg by hematoxylin/eosin staining-based microscopy; format: organism-based; parameters: dose 4 mg/kg, route intravenous; conditions: in vivo
In short: (§1)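 Female athymic nude mice, 4–6 weeks old, 10 per group. About 2 × 10⁶ H1435 cells were implanted s.c. into the left flank. I.v. tail-vein doses (Dox-equivalent) were given on days 7, 14, 21, 56, 63 and 70 in 5% DMSO/95% D5W. At sacrifice, organs were fixed in 10% formalin for 24 h and paraffin-embedded. Sections were cut at 4 µm and stained with hematoxylin/eosin for microscopy.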

[2] = Cytotoxicity against human NCI-H1435 cells expressing CES2 gene after 5 to 6 days by MTT assay; format: functional
In short: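 MTT growth assay: 2000–4000 viable cells plated, left overnight at 37 °C in 5% CO₂, then exposed to a range of drug concentrations for 5–6 days. MTT added at 0.4 mg/mL final for 4 h, and formazan dissolved in 0.2 N HCl in 75% isopropanol. Absorbance normalized to vehicle control and IC₅₀ obtained from the curves.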

Mus musculus [3] = assay: Toxicity in NOD/SCID mouse xenografted with human HepG2 cells expressing CES2 gene assessed as body weight change at 3 mg/kg, iv administered on day 7, 14 and 21 after tumor implantation; format: organism-based; parameters: dose 3 mg/kg, route intravenous; conditions: in vivo
In short: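 Same NOD/SCID N-Hep G2 flank xenograft model: i.v. tail-vein dosing on days 7, 14 and 21 in 5% DMSO/95% D5W, doses in Dox-equivalent mg/kg, 10 mice/group, vehicle controls. Body weight recorded weekly and followed over the first 5 weeks.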

Mus musculus [4] = assay: Toxicity in NOD/SCID mouse xenografted with human HepG2 cells expressing CES2 gene assessed as body weight change at 4 mg/kg, iv administered on day 7, 14 and 21 after tumor implantation; format: organism-based; parameters: dose 4 mg/kg, route intravenous; conditions: in vivo
In short: (§2)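 Female NOD/SCID mice, 4–6 weeks old, 10 per group. About 1.5 × 10⁷ N-Hep G2 cells were injected s.c. into the left flank. Tail-vein i.v. dosing (mg/kg Dox-equivalent weight) was given on days 7, 14 and 21. Vehicle was 5% DMSO/95% D5W, and controls received vehicle only. Body weight was measured weekly over the first 5 weeks. Survival was followed to study end.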

Mus musculus [5] = assay: Toxicity in athymic nude mouse xenografted with human NCI-H1435 cells expressing CES2 gene assessed as vacuolar damage in ileum administered with six iv injection of 3 to 4 mg/kg by hematoxylin/eosin staining-based microscopy; format: organism-based; parameters: dose 3-4 mg/kg, route intravenous; conditions: in vivo
In short: (§3)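 Kidney and ileum taken from the H1435 nude-mouse study (six i.v. injections). Formalin-fixed for 24 h, paraffin-embedded, and cut into 4 µm sections. Sections deparaffinized in xylene, rehydrated through an ethanol series, stained in Harris hematoxylin for 50 s with eosin, then dehydrated and mounted. Morphology assessed by microscopy.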

NCI-H1435 [6] = assay: Antitumor activity against human NCI-H1435 cells expressing CES2 gene xenografted in athymic nude mouse assessed as reduction in tumor size at 3 to 4 mg/kg, iv administered on day 7, 14 and 21 after tumor implantation; format: functional, organism-based
In short: (§4)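 Athymic nude females, 4–6 weeks old, given ~2 × 10⁶ H1435 cells s.c. in the left flank on day 0; 10 mice/group. I.v. tail-vein doses (Dox-equivalent mg/kg) in 5% DMSO/95% D5W on days 7, 14 and 21, with all groups retreated on days 56, 63 and 70; vehicle controls. Caliper volume π × short² × long/6. Cube roots analysed with day-7 size as baseline covariate, by period.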

NCI-H1435 [7] = assay: Antitumor activity against human NCI-H1435 cells expressing CES2 gene xenografted in athymic nude mouse assessed as slowing of tumor growth at 4 mg/kg, iv administered as three weekly infusion from day 21 to 56 after tumor implantation; format: functional, organism-based; parameters: dose 4 mg/kg; in short: as §4
Mus musculus [8] = assay: Toxicity in NOD/SCID mouse xenografted with human HepG2 cells expressing CES2 gene assessed as survival at 5 mg/kg, iv administered on day 7, 14 and 21 after tumor implantation; format: organism-based; parameters: dose 5 mg/kg, route intravenous; conditions: in vivo; in short: as §2
NCI-H1435 [9] = assay: Antitumor activity against human NCI-H1435 cells expressing CES2 gene xenografted in athymic nude mouse assessed as inhibition of tumor growth at 4 mg/kg, iv administered on day 7, 14 and 21 after tumor implantation; format: functional, organism-based; parameters: dose 4 mg/kg; in short: as §4
Mus musculus [10] = assay: Toxicity in athymic nude mouse xenografted with human NCI-H1435 cells expressing CES2 gene assessed as myofibril disorganization and vacuolization of heart tissue administered with six iv injection of 3 to 4 mg/kg by hematoxylin/eosin staining-based microscopy; format: organism-based; parameters: dose 3-4 mg/kg, route intravenous; conditions: in vivo
In short: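 Hearts and livers taken from the H1435 nude-mouse study (six i.v. injections) after CO₂/cervical dislocation. Fixed in 10% formalin for 24 h, paraffin-embedded, and cut at 4 µm. Slides deparaffinized in xylene and ethanol, stained with Mayer's hematoxylin for 2 min, blued in 1% ammonium hydroxide, and counterstained with eosin for 30 s. Examined by light microscopy.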

HepG2 [11] = assay: Cytotoxicity against human HepG2 cells expressing CES2 gene expressing CES2 gene after 5 to 6 days by MTT assay; format: functional
[12] = Toxicity in pentyl PABC-doxazolidine-treated NOD/SCID mouse xenografted with human HepG2 cells expressing CES2 gene assessed as mortality rate at 5 mg/kg, iv administered on day 45 after tumor implantation; format: organism-based; parameters: dose 5 mg/kg, route intravenous; conditions: in vivo, read-out: Activity
In short: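 NOD/SCID females carried s.c. left-flank N-Hep G2 xenografts (about 1.5 × 10⁷ cells). They first received i.v. 3 mg/kg Dox-equivalent on days 7, 14 and 21. The same group was then redosed i.v. at 5 mg/kg on days 45 and 52 in 5% DMSO/95% D5W. There were 10 mice per group. Deaths were counted to the end of the study.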

NCI-H1435 [13] = assay: Antitumor activity against human NCI-H1435 cells expressing CES2 gene xenografted in pentyl PABC-doxazolidine-pretreated athymic nude mouse assessed as inhibition of tumor growth at 3 to 4 mg/kg, iv administered on day 63 after tumor implantation; format: functional, organism-based; in short: as §4
HepG2 [14] = assay: Antitumor activity against human HepG2 cells expressing CES2 gene xenografted in NOD/SCID mouse assessed as inhibition of tumor growth at 4 to 5 mg/kg, iv administered on day 7, 14 and 21 after tumor implantation; format: functional, organism-based
In short: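 NOD/SCID females, 4–6 weeks old, each given ~1.5 × 10⁷ N-Hep G2 cells s.c. in the left flank; 10 mice/group. Dosed i.v. by tail vein on days 7, 14 and 21, in mg/kg Dox-equivalent, from DMSO diluted into D5W (5% DMSO/95% D5W), 100 µL/mouse. Vehicle-only controls. The 3 mg/kg group was redosed at 5 mg/kg on days 45 and 52. Tumor volume (π × short diameter² × long diameter/6) measured weekly.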

Mus musculus [15] = assay: Toxicity in NOD/SCID mouse xenografted with human HepG2 cells expressing CES2 gene assessed as survival at 4 mg/kg, iv administered on day 7, 14 and 21 after tumor implantation; format: organism-based; parameters: dose 4 mg/kg, route intravenous; conditions: in vivo; in short: as §2
Mus musculus [16] = assay: Toxicity in athymic nude mouse xenografted with human NCI-H1435 cells expressing CES2 gene assessed as thickening of Bowman's capsule in glomerulus administered with six iv injection of 4 mg/kg by hematoxylin/eosin staining-based microscopy; format: organism-based; parameters: dose 4 mg/kg, route intravenous; conditions: in vivo; in short: as §1
Mus musculus [17] = assay: Toxicity in athymic nude mouse xenografted with human NCI-H1435 cells expressing CES2 gene assessed as vacuolar degeneration of kidney tissue administered with six iv injection of 3 to 4 mg/kg by hematoxylin/eosin staining-based microscopy; format: organism-based; parameters: dose 3-4 mg/kg, route intravenous; conditions: in vivo; in short: as §3

CCCCCOC(=O)Nc1ccc(COC(=O)N2CO[C@@H]3[C@H](C)O[C@@H](O[C@H]4C[C@](O)(C(=O)CO)Cc5c(O)c6c(c(O)c54)C(=O)c4c(OC)cccc4C6=O)C[C@@H]32)cc1
Activity (Mus musculus [1]): Toxic
logIC50 [2]: -6.92
Activity (Mus musculus [3]): Non-toxic
Activity (Mus musculus [4]): Active
Activity (Mus musculus [5]): Non-toxic
Activity (NCI-H1435 [6]): inactive
Activity (NCI-H1435 [7]): inactive
Activity (Mus musculus [8]): Non-toxic
inhibition (NCI-H1435 [9]): Active
Activity (Mus musculus [10]): Non-toxic
logIC50 (HepG2 [11]): -6.9
mortality [12]: 60%
inhibition (NCI-H1435 [13]): Active
inhibition (HepG2 [14]): Active
Activity (Mus musculus [15]): Non-toxic
Activity (Mus musculus [16]): Toxic
Activity (Mus musculus [17]): Non-toxic

Source: ChEMBL document CHEMBL1153806, “Preclinical efficacy of a carboxylesterase 2-activated prodrug of doxazolidine” (J Med Chem, 2009)
